We go through four compounds from ChEMBL document CHEMBL3272012, “5-(Tetradecyloxy)-2-furancarboxylic acid and related hypolipidemic fatty acid-like alkyloxyarylcarboxylic acids” (J Med Chem, 1977).

The subject of data set [1] is Rattus norvegicus. In words: Increase in cholesterol level in Wistar rat liver at 441 umol/kg/day administered through diet for 4 days. The data set is classed as ADME, organism-based. The conditions noted are these: in vivo, po, 96 h.
The test system of data set [2] is Rattus norvegicus. In words: Increase in liver weight in Wistar rat at 441 umol/kg/day administered through diet for 4 days. The format is ADME, organism-based. The conditions noted are these: in vivo, po, 96 h.
Data set [3] has as its system Rattus norvegicus. Put plainly: Hypolipidemic activity in Wistar rat assessed as reduction in plasma cholesterol level at 441 umol/kg/day administered through diet for 4 days. Conditions: 96 h. The data set is classed as functional. The gist of the method:
(§1)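 Young male Wistar rats, 170-190 g initial weight, groups of six, given compound mixed thoroughly into Purina Lab Chow ad libitum for 4 or 10 days as stated. Daily dose calculated from food consumption and body weight. Bled by cardiac puncture at end of treatment; plasma cholesterol measured by automated procedure. Expressed as percent reduction versus simultaneous untreated control group; Student's t test.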

Data set [4] deals with Rattus norvegicus. Put plainly: Hypolipidemic activity in Wistar rat assessed as reduction in plasma triglyceride level at 441 umol/kg/day administered through diet for 4 days. The format is functional. Conditions: 96 h.
Data set [5] relates to Rattus norvegicus. Put plainly: Increase in cholesterol level in Wistar rat liver at 437 umol/kg/day administered through diet for 4 days. The conditions noted are these: in vivo, po, 96 h. The format is ADME, organism-based.
Data set [6] has as its system Rattus norvegicus. In words: Hypolipidemic activity in Wistar rat assessed as reduction in plasma cholesterol level at 437 umol/kg/day administered through diet for 4 days. The data set is classed as functional. The conditions noted are these: 96 h. The method, boiled down: as §1
The subject of data set [7] is Rattus norvegicus. In words: Increase in liver weight in Wistar rat at 437 umol/kg/day administered through diet for 4 days. The data set is classed as ADME, organism-based. Conditions: in vivo, po, 96 h.
Data set [8] relates to Rattus norvegicus. Put plainly: Hypolipidemic activity in Wistar rat assessed as reduction in plasma triglyceride level at 437 umol/kg/day administered through diet for 4 days. The conditions noted are these: 96 h. The format is functional.
Data set [9] concerns Rattus norvegicus. In words: Hypolipidemic activity in Wistar rat assessed as reduction in plasma triglyceride level at 314 umol/kg/day administered through diet for 10 days. The data set is classed as functional. The conditions noted are these: 240 h. The method, boiled down: (§2)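 Young male Wistar rats, 170-190 g initial weight, six per group, fed drug mixed thoroughly into Purina Lab Chow ad libitum for the stated days; daily dose calculated from food consumption and body weight. Bled by cardiac puncture at end; plasma cholesterol and triglycerides by automated procedures, expressed as percent reduction versus simultaneous untreated controls; Student's t test.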

Data set [10] concerns Rattus norvegicus. In words: Increase in liver weight in Wistar rat at 154 umol/kg/day administered through diet for 10 days. Conditions: in vivo, po, 240 h. The format is ADME, organism-based.
Data set [11] relates to Rattus norvegicus. In words: Hypolipidemic activity in Wistar rat assessed as reduction in plasma triglyceride level at 154 umol/kg/day administered through diet for 10 days. The format is functional. Conditions: 240 h. The gist of the method: as §2
Data set [12] deals with Rattus norvegicus. Put plainly: Increase in cholesterol level in Wistar rat liver at 154 umol/kg/day administered through diet for 10 days. The format is ADME, organism-based. Conditions: in vivo, po, 240 h.
The test system of data set [13] is Rattus norvegicus. In words: Inhibition of fatty acid biosynthesis in meal fed Wistar rat liver assessed as sodium [1-14C]acetate incorporation at 95 mg/kg/day administered through diet for 7 days measured 1 hr after labeled acetate challenge by liquid scintillation spectrometry (reference value: 182 +/- 22 x 10^-3 dpm). The data set is classed as functional.

The test system of data set [14] is Rattus norvegicus. In words: Increase in liver weight in Wistar rat at 314 umol/kg/day administered through diet for 10 days. The data set is classed as ADME, organism-based. The conditions noted are these: in vivo, po, 240 h.
The subject of data set [15] is Rattus norvegicus. Put plainly: Hypolipidemic activity in Wistar rat assessed as reduction in plasma cholesterol level at 583 umol/kg/day administered through diet for 10 days. The format is functional. The conditions noted are these: 240 h. The method, boiled down: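 Young male Wistar rats (initial weight 170-190 g), groups of six, fed compound mixed into Purina Lab Chow ad libitum for 4 or 10 days; daily dose calculated from food consumption and body weight. Bled by cardiac puncture; plasma cholesterol and triglycerides by automated procedures; percent reduction versus simultaneous untreated controls, Student's t test.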

The test system of data set [16] is Rattus norvegicus. In words: Increase in liver weight in Wistar rat at 410 umol/kg/day administered through diet for 4 days. The format is ADME, organism-based. Conditions: in vivo, po, 96 h.
Data set [17] deals with Rhesus monkey. In words: Hypolipidemic activity in rhesus monkey assessed as reduction in plasma cholesterol level at 308 umol/kg/day administered for 28 days. The format is functional. The conditions noted are these: Macaca mulatta, 672 h.
In data set [18] the test system is Rattus norvegicus. In words: Inhibition of cholesterol biosynthesis in meal fed Wistar rat liver assessed as sodium [1-14C]acetate incorporation at 95 mg/kg/day administered through diet for 7 days measured 1 hr after labeled acetate challenge by liquid scintillation spectrometry (reference value: 41.3 +/- 3.2 x 10^-3 dpm). The format is functional.
Data set [19] deals with Rattus norvegicus. In words: Inhibition of fatty acid biosynthesis in Ad Lib fed Wistar rat liver assessed as sodium [1-14C]acetate incorporation at 154 mg/kg/day administered through diet for 7 days measured 1 hr after labeled acetate challenge by liquid scintillation spectrometry (reference value: 27.2 +/- 4.8 x 10^-3 dpm). The format is functional.
Data set [20] deals with Rattus norvegicus. In words: Inhibition of cholesterol biosynthesis in Ad Lib fed Wistar rat liver assessed as sodium [1-14C]acetate incorporation at 154 mg/kg/day administered through diet for 7 days measured 1 hr after labeled acetate challenge by liquid scintillation spectrometry (reference value: 12.7 +/- 2.6 x 10^-3 dpm). The data set is classed as functional.
Data set [21] concerns Rattus norvegicus. In words: Inhibition of cholesterol synthesis in Wistar rat liver assessed as drug incorporation into cholesterol ester administered for 2 weeks by gas chromatography. The data set is classed as functional, organism-based.
In data set [22] the test system is Rattus norvegicus. Put plainly: Hypolipidemic activity in Wistar rat assessed as reduction in plasma triglyceride level at 410 umol/kg/day administered through diet for 4 days. The conditions noted are these: 96 h. The format is functional.
Data set [23] has as its system Rattus norvegicus. Put plainly: Increase in cholesterol level in Wistar rat liver at 583 umol/kg/day administered through diet for 10 days. The format is ADME, organism-based. The conditions noted are these: in vivo, po, 240 h.
For data set [24], the system named is Rattus norvegicus. In words: Increase in cholesterol level in Wistar rat liver at 410 umol/kg/day administered through diet for 4 days. The data set is classed as ADME, organism-based. Conditions: in vivo, po, 96 h.
Data set [25] has as its system Rattus norvegicus. In words: Increase in liver weight in Wistar rat at 583 umol/kg/day administered through diet for 10 days. The conditions noted are these: in vivo, po, 240 h. The format is ADME, organism-based.
Data set [26] concerns Rattus norvegicus. In words: Hypolipidemic activity in Wistar rat assessed as reduction in plasma triglyceride level at 583 umol/kg/day administered through diet for 10 days. The format is functional. Conditions: 240 h.
Data set [27] relates to Rhesus monkey. In words: Hypolipidemic activity in rhesus monkey assessed as reduction in plasma cholesterol level at 92 umol/kg/day administered for 28 days. The format is functional. Conditions: Macaca mulatta, 672 h.
Data set [28] relates to Rattus norvegicus. In words: Hypolipidemic activity in Wistar rat assessed as reduction in plasma cholesterol level at 154 umol/kg/day administered through diet for 10 days. The conditions noted are these: 240 h. The data set is classed as functional. The gist of the method:
(§3)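 Young male Wistar rats, 170-190 g at start, in groups of six, given compound mixed into Purina Lab Chow ad libitum for 4 or 10 days as stated. Daily dose was calculated from food consumption and body weight. Plasma was taken by cardiac puncture at the end and cholesterol measured by automated procedure. Results are % reduction versus a concurrent untreated control group, with Student's t test.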

Data set [29] concerns Rattus norvegicus. Put plainly: Increase in cholesterol level in Wistar rat liver at 314 umol/kg/day administered through diet for 10 days. The data set is classed as ADME, organism-based. Conditions: in vivo, po, 240 h.
In data set [30] the test system is Rattus norvegicus. Put plainly: Hypolipidemic activity in Wistar rat assessed as reduction in plasma cholesterol level at 314 umol/kg/day administered through diet for 10 days. The format is functional. The conditions noted are these: 240 h. The method, boiled down:
as §3

Data set [31] relates to Rattus norvegicus. Put plainly: Hypolipidemic activity in Wistar rat assessed as reduction in plasma cholesterol level at 410 umol/kg/day administered through diet for 4 days. The data set is classed as functional. The conditions noted are these: 96 h. The gist of the method: as §3
Data set [32] concerns Rattus norvegicus. Put plainly: Inhibition of cholesterol synthesis in Wistar rat liver assessed as drug incorporation into triglycerides administered for 2 weeks by gas chromatography. The data set is classed as functional, organism-based.
In data set [33] the test system is Rattus norvegicus. In words: Inhibition of fatty acid synthesis in Wistar rat liver assessed as drug incorporation into phospholipid administered for 2 weeks by gas chromatography. The data set is classed as functional, organism-based.
Data set [34] concerns Rattus norvegicus. Put plainly: Increase in cholesterol level in Wistar rat liver at 403 umol/kg/day administered through diet for 4 days. Conditions: in vivo, po, 96 h. The format is ADME, organism-based.
The test system of data set [35] is Rattus norvegicus. Put plainly: Hypolipidemic activity in Wistar rat assessed as reduction in plasma cholesterol level at 403 umol/kg/day administered through diet for 4 days. The format is functional. The conditions noted are these: 96 h. The method, boiled down:
as §3

The subject of data set [36] is Rattus norvegicus. In words: Increase in liver weight in Wistar rat at 403 umol/kg/day administered through diet for 4 days. The conditions noted are these: in vivo, po, 96 h. The data set is classed as ADME, organism-based.
In data set [37] the test system is Rattus norvegicus. In words: Hypolipidemic activity in Wistar rat assessed as reduction in plasma triglyceride level at 403 umol/kg/day administered through diet for 4 days. The data set is classed as functional. Conditions: 96 h.

The term inhibition in vivo denotes the relative decrease from the control value, in per cent.

Activity calls are given as the source filed them. The calls are words filed in the database; no cut-off is given here.

On to `CCCCCCCCCCCCCCOc1ccc(C(=O)O)s1`, for which the Activity in data set [1] turned out to be 1%; in data set [2] it was 4%. Also, the inhibition in vivo at 441 µmol/kg in data set [3] was determined as 54%; in data set [4], 83%.
Turning to `CCCCCCCCCCCCCCCCOc1ccc(C(=O)O)o1`, the Activity in [5] stood at 5%; in data set [7], 4%. The inhibition in vivo at 437 µmol/kg was 24% in data set [6] and 25% in [8].
As for `CCCCCCCCCCCCCCOc1ccc(C(=O)O)o1` [TOFA], the inhibition in vivo at 314 µmol/kg in [9] was determined as 61%; in [30], 38%. Moreover, the Activity in data set [10] is 1%; in [12], 5%; in data set [13] it was 60000 dpm; in [14], 15%; in data set [16], 6%; in data set [18], 40800 dpm. Also, the Activity in data set [19] is 22800 dpm; in data set [20], 14900 dpm; in [23], 0%; in data set [24] it was 12%; in [25], 33%; in data set [29], 0%. The results for the inhibition in vivo at 154 µmol/kg in data set [11] and in data set [28] were 27% and 12%, respectively. For the same compound, the inhibition in vivo at 583 µmol/kg in data set [15] was 64%; in [26], 92%. Moreover, the inhibition in vivo at 308 µmol/kg in [17] came to 24%. In addition, the inhibition entry in data set [21] and in [32] was “inactive” each time. In addition, the inhibition in vivo at 410 µmol/kg in data set [22] was found to be 75%; in [31], 40%. For the same compound, the inhibition in vivo at 92 µmol/kg in [27] amounted to 10%. Besides, the inhibition result in [33] was “Active”.
In the case of `CCCCCCCCCCCCCCOc1ccc(C(=O)n2ccnc2)o1`, the Activity in [34] is given as 1%; in data set [36], 14%. Besides, the inhibition in vivo at 403 µmol/kg in [35] came out at 22%; in data set [37] it was 39%.
